Measured values from ChEMBL document CHEMBL1914331, “N-O chemistry for antibiotics: discovery of N-alkyl-N-(pyridin-2-yl)hydroxylamine scaffolds as selective antibacterial agents using nitroso Diels-Alder and ene chemistry” (J Med Chem, 2011).
≈ marks a conversion by molar mass, not a printed value.

Legend:
[1] = system: PC-3; test: Cytotoxicity against human PC3 cells; format: cell-based
[2] = system: Micrococcus luteus; test: Antimicrobial activity against Micrococcus luteus ATCC 10240 after 24 hrs by Kirby-Bauer agar diffusion assay; format: functional
Procedure, shortened: (§1)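 Modified Kirby-Bauer well diffusion. Overnight LB cultures (18–24 h) were standardized in 0.9% saline to 0.5 McFarland and mixed into melted MHII agar at 47–50 °C, giving ~5×10³ CFU/mL. 9 mm wells received 50 µL of 2.0 mM compound in 10:1 MeOH:DMSO. Plates were incubated 24 h at 37 °C, then growth-inhibition zone diameter was measured (mm) by caliper.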

[3] = system: HeLa; test: Cytotoxicity against human HeLa cells; format: cell-based
[4] = system: Enterococcus faecalis; test: Antimicrobial activity against Enterococcus faecalis ATCC 49532 after 24 hrs by Kirby-Bauer agar diffusion assay; format: functional; procedure, shortened: as §1
[5] = system: Micrococcus luteus; test: Antimicrobial activity against Micrococcus luteus ATCC 10240 assessed after 18 hrs by broth microdilution method; format: functional; conditions: ATCC 10240, 18 h
Procedure, shortened: (§2)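 CLSI broth microdilution in cation-adjusted MHII broth. 20 mM DMSO stocks were diluted to 512 µM, then serially 2-fold, giving final 128–0.0625 µM with 5×10⁵ CFU/mL inoculum. Incubated 18 h at 37 °C. MIC90 was the lowest concentration giving 90% inhibition by visual turbidity versus DMSO wells. Run in triplicate.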

[6] = system: Staphylococcus aureus; test: Antimicrobial activity against Staphylococcus aureus SG511 assessed after 18 hrs by broth microdilution method; format: functional; conditions: SG511, 18 h; procedure, shortened: as §2
[7] = system: Staphylococcus aureus; test: Antimicrobial activity against Staphylococcus aureus SG511 after 24 hrs by Kirby-Bauer agar diffusion assay; format: functional; procedure, shortened: as §1
[8] = system: MCF7; test: Cytotoxicity against human MCF7 cells; format: cell-based
[9] = system: Enterococcus faecalis; test: Antimicrobial activity against Enterococcus faecalis ATCC 49532 assessed after 18 hrs by broth microdilution method; format: functional; conditions: ATCC 49532, 18 h; procedure, shortened: as §2

MIC90 [5] [µM] | MIC90 [6] [µM] | MIC90 [9] [µM] | SMILES | Activity [1] | diameter of the inhibition zone (DIZ) [2] | Activity [3] | diameter of the inhibition zone (DIZ) [4] [mm] | diameter of the inhibition zone (DIZ) [7] [mm] | Activity [8]
4 (≈ 0.769 µg/mL) | 128 (≈ 24.6 µg/mL) | > 128 | C=C(C)C(C)(C)N(O)c1ccccn1 | Non-toxic | 33 mm | Non-toxic | 18 | 15 | Non-toxic
64 (≈ 14.5 µg/mL) | 32 (≈ 7.24 µg/mL) | > 128 | C=C(CN(O)c1ccccn1)c1ccccc1 | Non-toxic | 20 mm | Non-toxic | 18 | 19 | Non-toxic
> 128 | > 128 | > 128 | COc1ccc(CON(Cc2ccccc2)c2ccccn2)cc1 | Non-toxic | 0 mm | Non-toxic | 0 | 0 | Non-toxic
≥ 128 | > 128 | > 128 | CN(O)c1ccccn1 | Non-toxic | 18 mm | Non-toxic | 0 | 0 | Non-toxic
> 128 | > 128 | > 128 | CCCN(O)c1ccccn1 | Non-toxic | 13 mm | Non-toxic | 0 | 0 | Non-toxic
128 (≈ 24.9 µg/mL) | > 128 | > 128 | CCCCCCN(O)c1ccccn1 | Non-toxic | 15 mm | Non-toxic | 16 | 17 | Non-toxic
64 (≈ 12.8 µg/mL) | 128 (≈ 25.6 µg/mL) | > 128 | ON(Cc1ccccc1)c1ccccn1 | Non-toxic | 24 mm | Non-toxic | 20 | 18 | Non-toxic
– | – | – | CO[C@@H]1C=C[C@@H](N(O)C(=O)OC(C)(C)C)C1 (racemic) | Non-toxic | <=14 mm | Non-toxic | – | – | Non-toxic
– | – | – | CO[C@@H]1C=C[C@@H](N(O)C(=O)Cc2ccccc2)CC1 (racemic) | Non-toxic | <=14 mm | Non-toxic | – | – | Non-toxic
– | – | – | CO[C@@H]1C=CC[C@H]1N(O)C(=O)OC(C)(C)C (racemic) | Non-toxic | <=14 mm | Non-toxic | – | – | Non-toxic
– | – | – | O[C@H]1C=C[C@@H](N(O)c2ccc(Br)cn2)C1 (racemic) | Non-toxic | >14 mm | Non-toxic | – | – | Non-toxic
– | – | – | O[C@@H]1C=C[C@@H](N(O)c2ccc(Br)cn2)C1 (racemic) | Non-toxic | >14 mm | Non-toxic | – | – | Non-toxic
– | – | – | CC(C)(C)O[C@@H]1C=C[C@@H](N(O)c2ccc(Br)cn2)CC1 (racemic) | Non-toxic | >14 mm | Non-toxic | – | – | Non-toxic
– | – | – | C=CCO[C@@H]1C=C[C@@H](N(O)c2ccc(Br)cn2)CC1 (racemic) | Non-toxic | >14 mm | Non-toxic | – | – | Non-toxic
– | – | – | Cc1cccc(N(O)[C@@H]2C=C[C@@H](OC(C)C)CC2)n1 (racemic) | Non-toxic | >14 mm | Non-toxic | – | – | Non-toxic
– | – | – | Cc1cccc(N(O)[C@@H]2C=C[C@@H](OC(C)(C)C)CC2)n1 (racemic) | Non-toxic | >14 mm | Non-toxic | – | – | Non-toxic
– | – | – | CO[C@@H]1C=CC[C@H]1N(O)c1ccc(Cl)cn1 (racemic) | Non-toxic | >14 mm | Non-toxic | – | – | Non-toxic
– | – | – | O[C@@H]1C=CC[C@H]1N(O)c1ccc(Br)cn1 (racemic) | Non-toxic | >14 mm | Non-toxic | – | – | Non-toxic
– | – | – | O[C@@H]1C=CCC[C@H]1N(O)c1ccc(Br)cn1 (racemic) | Non-toxic | >14 mm | Non-toxic | – | – | Non-toxic

MIC90 [5] [µM] | MIC90 [6] [µM] | MIC90 [9] [µM] | SMILES | Activity [1] | diameter of the inhibition zone (DIZ) [2] | Activity [3] | diameter of the inhibition zone (DIZ) [4] [mm] | diameter of the inhibition zone (DIZ) [7] [mm] | Activity [8]
– | – | – | CO[C@@H]1C=CC[C@H]1N(O)c1ccc(Br)cn1 (racemic) | Non-toxic | >14 mm | Non-toxic | – | – | Non-toxic
– | – | – | CC(C)O[C@@H]1C=CC[C@H]1N(O)c1ccc(Br)cn1 (racemic) | Non-toxic | >14 mm | Non-toxic | – | – | Non-toxic
– | – | – | CC(C)O[C@@H]1C=CCC[C@H]1N(O)c1ccc(Br)cn1 (racemic) | Non-toxic | >14 mm | Non-toxic | – | – | Non-toxic
– | – | – | CC(C)(C)O[C@@H]1C=CCC[C@H]1N(O)c1ccc(Br)cn1 (racemic) | Non-toxic | >14 mm | Non-toxic | – | – | Non-toxic
– | – | – | C=CCO[C@@H]1C=CCC[C@H]1N(O)c1ccc(Br)cn1 (racemic) | Non-toxic | >14 mm | Non-toxic | – | – | Non-toxic
– | – | – | CO[C@@H]1C=CC[C@H]1N(O)c1ncccc1C (racemic) | Non-toxic | >14 mm | Non-toxic | – | – | Non-toxic
– | – | – | Cc1cccnc1N(O)[C@@H]1CC=C[C@H]1OC(C)C (racemic) | Non-toxic | >14 mm | Non-toxic | – | – | Non-toxic
– | – | – | Cc1cccc(N(O)[C@@H]2CCC=C[C@H]2OC(C)C)n1 (racemic) | Non-toxic | >14 mm | Non-toxic | – | – | Non-toxic
– | – | – | Cc1cccc(N(O)[C@@H]2CCC=C[C@H]2OC(C)(C)C)n1 (racemic) | Non-toxic | >14 mm | Non-toxic | – | – | Non-toxic
– | – | – | Cc1cc(N(O)[C@H]2CC=C[C@@H]2OC(C)(C)C)no1 (racemic) | Non-toxic | >14 mm | Non-toxic | – | – | Non-toxic
– | – | – | C=C(CCC=C(C)C)C(CO)N(O)c1ccc(Br)cn1 (racemic) | Non-toxic | >14 mm | Non-toxic | – | – | Non-toxic
– | – | – | C=C(C)C(CC/C(C)=C/CO)N(O)c1ccc(Br)cn1 (racemic) | Non-toxic | >14 mm | Non-toxic | – | – | Non-toxic
– | – | – | CC1=CCCCC1N(O)c1cc(C)on1 (racemic) | Non-toxic | >14 mm | Non-toxic | – | – | Non-toxic
– | – | – | CO[C@@H]1C=CCC[C@H]1N(O)C(=O)Cc1ccccc1 (relative stereo) | Non-toxic | <=14 mm | Non-toxic | – | – | Non-toxic
– | – | – | CC(C)O[C@@H]1C=C[C@@H](N(O)c2ccc(Br)cn2)CC1 (relative stereo) | Non-toxic | >14 mm | Non-toxic | – | – | Non-toxic
– | – | – | Cc1cccc(N(O)[C@@H]2C=C[C@@H](OC(C)(C)C)C2)n1 (relative stereo) | Non-toxic | >14 mm | Non-toxic | – | – | Non-toxic
– | – | – | ON(c1ccc(Br)cn1)[C@@H]1CCC=C[C@H]1OCc1ccccc1 (relative stereo) | Non-toxic | >14 mm | Non-toxic | – | – | Non-toxic
– | – | – | O=C(NO)c1ccccc1 [BENZOHYDROXAMATE] | Non-toxic | <=14 mm | Non-toxic | – | – | Non-toxic
– | – | – | O=C(Cc1ccccc1)NO [PHENYLACETOHYDROXAMIC ACID] | Non-toxic | <=14 mm | Non-toxic | – | – | Non-toxic
